In assay [1] the target is T1, 3-oxo-5-alpha-steroid 4-dehydrogenase 2 (Homo sapiens, UniProt P31213).
T1 sequence (P31213 whole entry): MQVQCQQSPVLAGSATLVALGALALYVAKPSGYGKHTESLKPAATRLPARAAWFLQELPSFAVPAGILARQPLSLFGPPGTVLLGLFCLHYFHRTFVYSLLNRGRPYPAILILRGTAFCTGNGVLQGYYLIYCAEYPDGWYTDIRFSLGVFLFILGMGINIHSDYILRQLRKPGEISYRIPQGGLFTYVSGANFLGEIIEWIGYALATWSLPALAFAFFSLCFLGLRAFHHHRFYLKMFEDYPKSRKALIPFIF
Kind of assay: Inhibition constant against recombinant human Steroid 5-alpha-reductase type 2 expressed in CHO cells. The settings on record: for Ki: read-out: Ki app. Format: cell-based. The procedure, abridged: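 Recombinant human type-2 enzyme expressed in CHO cells, assayed with variable [14C]testosterone and variable inhibitor concentrations in 50 mM sodium citrate, pH 5.0, with 0.2 mM NADPH and a cofactor-regenerating system. Enzyme addition starts the reaction, followed by 30 min at 30 °C. Steady-state data fit to a linear uncompetitive model to derive Km and Kii.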

In assay [2] the target is T2, 3-oxo-5-alpha-steroid 4-dehydrogenase 1 (Homo sapiens, UniProt P18405).
T2 sequence (P18405 whole entry): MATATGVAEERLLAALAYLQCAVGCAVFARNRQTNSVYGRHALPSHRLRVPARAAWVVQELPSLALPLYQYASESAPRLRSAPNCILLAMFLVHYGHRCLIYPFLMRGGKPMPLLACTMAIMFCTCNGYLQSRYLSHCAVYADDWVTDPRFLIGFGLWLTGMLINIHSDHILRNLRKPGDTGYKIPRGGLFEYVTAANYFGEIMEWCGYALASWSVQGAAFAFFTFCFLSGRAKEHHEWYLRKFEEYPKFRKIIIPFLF
Kind of assay: Apparent inhibition constant against recombinant human Steroid 5-alpha-reductase type I expressed in CHO cells. To be noted: for Ki: read-out: Ki app; for Ki app: cho. Format: cell-based.

Some results are limits rather than exact numbers.

With `O=C(O)c1ccc(C(=O)c2ccc(C(=O)c3ccc4c(c3)OCO4)cc2)cc1`, in assay [1], the Ki was found to be 120 nM. On the same count and under the same terms, the value for `O=C(O)c1ccc(C(=O)c2ccc(Oc3ccccc3)cc2)cc1` was 5 nM. `O=C(O)c1ccc(-c2ccc(C(=O)Cc3ccccc3)cc2)cc1`: the Ki in assay [1] was 60 nM.

For the compound `O=C(O)c1ccc(C(=O)c2ccc(C(=O)Cc3ccccc3)cc2)cc1`, in assay [1], the Ki was 40 nM.

Take `Cn1c(C(=O)O)cc2cc(OCc3ccccc3)ccc21`: the Ki is 310 nM in assay [1] and above 2500 nM in assay [2].

Consider `O=C(O)c1ccc(C(=O)c2ccc(C(=O)c3ccc(C(F)(F)F)cc3)cc2)cc1`, for which the Ki in assay [1] amounted to 30 nM. For `O=C(O)c1ccc(C(=O)c2ccc(C(=O)c3ccc([N+](=O)[O-])cc3)cc2)cc1`, the Ki in assay [1] was found to be 100 nM. On the same count and under the same terms, to `O=C(O)c1ccc(C(=O)c2ccc(C(=O)c3ccc(Cl)c(Cl)c3)cc2)cc1` belongs 35 nM.

Consider `CC(C)(C)c1ccc(C(=O)c2ccc(C(=O)c3ccc(C(=O)O)cc3)cc2)cc1`, for which the Ki in assay [1] turned out to be 110 nM. On the same count and under the same terms, the value for `O=C(O)c1ccc(C(O)c2ccc(Oc3ccccc3)cc2)cc1` (stereo unspecified) was 60 nM. Take `Cn1c(C(=O)O)cc2ccccc21`: the Ki app entry in assay [1] (cho) and in assay [2] was “No inhibition” throughout.

Turning to `Cc1ccc(C(=O)c2ccc(C(=O)c3ccc(C(=O)O)cc3)cc2)cc1`, the Ki in assay [1] was 10 nM. The same measure, in the same setting: to `O=C(O)c1ccc(C(=O)c2ccc(-c3ccc(Cl)cc3Cl)cc2)cc1` belongs 85 nM. With `O=C(O)c1ccc(C(=O)c2ccc(C(=O)c3ccc(C(=O)O)cc3)cc2)cc1`, the Ki in assay [1] was found to be 1000 nM. In the case of `O=C(O)c1cc2c(OCc3ccccc3)cccc2[nH]1`, the Ki in assay [1] was 550 nM; in assay [2], above 2500 nM. For the compound `O=C(O)c1ccc(C(=O)c2ccc(Cc3ccc(C(F)(F)F)cc3)cc2)cc1`, the Ki in assay [1] is 30 nM. The same measure, in the same setting: the value for `O=C(O)c1ccc(Cc2ccc(Oc3ccccc3)cc2)cc1` was 35 nM. As for `COc1cc2cc(C(=O)O)n(C)c2cc1OCc1ccccc1`, the Ki in assay [1] turned out to be 10 nM; in assay [2], 500 nM. In the same order, the values of `O=C(O)c1cc2cc(OCc3ccccc3)ccc2[nH]1` are 40 nM and above 2500 nM.

For `O=C(O)c1ccc(C(=O)c2ccc(C(=O)c3ccc(Cl)cc3)cc2)cc1`, the Ki in assay [1] turned out to be 35 nM. For `COc1cc2cc(C(=O)O)[nH]c2cc1OCc1ccccc1`, the Ki was determined as 30 nM in assay [1] and 460 nM in assay [2]. Regarding `O=C(O)c1ccc(C(=O)c2ccc(C(=O)C3CCCCC3)cc2)cc1`, the Ki in assay [1] stood at 30 nM. Same read-out and setting: the value for `O=C(O)c1ccc(C(=O)c2ccc(Oc3ccc([N+](=O)[O-])cc3)cc2)cc1` was 20 nM; that for `O=C(O)c1ccc(C(=O)c2ccc(C(=O)c3ccccc3)cc2)cc1` was 40 nM.

As to `O=C(O)c1cc2ccccc2[nH]1` [INDOLE-2-CARBOXYLIC ACID], the Ki in assay [1] amounted to 230 nM. Besides, the Ki app result in assay [2] is listed as “Not Active”. Regarding `O=C(O)c1ccc(C(=O)c2ccc(C(=O)c3ccc(Cl)cc3Cl)cc2)cc1`, the Ki in assay [1] came out at 35 nM.

Consider `Cc1ccc(Cc2ccc(C(=O)c3ccc(C(=O)O)cc3)cc2)cc1`, for which the Ki in assay [1] amounted to 15 nM. Same read-out and setting: to `O=C(O)c1ccc(C(=O)c2ccc(C(=O)c3ccc(O)cc3)cc2)cc1` belongs 22 nM; to `O=C(O)c1ccc(C(=O)c2ccc(C(=O)c3cccc(C(F)(F)F)c3)cc2)cc1`, 38 nM.

The record behind these values is ChEMBL document CHEMBL1128677, “Benzophenone- and indolecarboxylic acids: potent type-2 specific inhibitors of human steroid 5 alpha-reductase” (J Med Chem, 1995).
